This is an account of results in ChEMBL document CHEMBL1145127 (J Med Chem, 2003).

The target of data set [1] is Phosphodiesterase 3B (Bos taurus, UniProt E1BN64). In words: Inhibition of bovine aorta PDE3 (Phosphodiesterase 3).
Data set [2] is filed under the species Rattus norvegicus. The data set can be described thus: Effective concentration against rat aortic smooth muscle cell. The format is functional. Summed up:
(§1)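 Rat aortic smooth muscle cells cultured in DMEM with 10% fetal calf serum at 37 °C, seeded at (2-5) × 10⁴ cells/well and used confluent after 3-5 days. Cells preincubated 30 min at 37 °C in PBS with inhibitor, then stimulated with atrial natriuretic factor (0.1 µM) 10 min. Intracellular cGMP extracted with 65% ethanol. Triplicate wells, DMSO ≤0.1%. EC50 taken as concentration giving half-maximal cGMP increase.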

Data set [3] deals with cGMP-dependent 3',5'-cyclic phosphodiesterase (Homo sapiens, UniProt O00408). In words: Inhibition of Human recombinant PDE2 (Phosphodiesterase 2).
Sequence of cGMP-dependent 3',5'-cyclic phosphodiesterase (O00408 whole entry): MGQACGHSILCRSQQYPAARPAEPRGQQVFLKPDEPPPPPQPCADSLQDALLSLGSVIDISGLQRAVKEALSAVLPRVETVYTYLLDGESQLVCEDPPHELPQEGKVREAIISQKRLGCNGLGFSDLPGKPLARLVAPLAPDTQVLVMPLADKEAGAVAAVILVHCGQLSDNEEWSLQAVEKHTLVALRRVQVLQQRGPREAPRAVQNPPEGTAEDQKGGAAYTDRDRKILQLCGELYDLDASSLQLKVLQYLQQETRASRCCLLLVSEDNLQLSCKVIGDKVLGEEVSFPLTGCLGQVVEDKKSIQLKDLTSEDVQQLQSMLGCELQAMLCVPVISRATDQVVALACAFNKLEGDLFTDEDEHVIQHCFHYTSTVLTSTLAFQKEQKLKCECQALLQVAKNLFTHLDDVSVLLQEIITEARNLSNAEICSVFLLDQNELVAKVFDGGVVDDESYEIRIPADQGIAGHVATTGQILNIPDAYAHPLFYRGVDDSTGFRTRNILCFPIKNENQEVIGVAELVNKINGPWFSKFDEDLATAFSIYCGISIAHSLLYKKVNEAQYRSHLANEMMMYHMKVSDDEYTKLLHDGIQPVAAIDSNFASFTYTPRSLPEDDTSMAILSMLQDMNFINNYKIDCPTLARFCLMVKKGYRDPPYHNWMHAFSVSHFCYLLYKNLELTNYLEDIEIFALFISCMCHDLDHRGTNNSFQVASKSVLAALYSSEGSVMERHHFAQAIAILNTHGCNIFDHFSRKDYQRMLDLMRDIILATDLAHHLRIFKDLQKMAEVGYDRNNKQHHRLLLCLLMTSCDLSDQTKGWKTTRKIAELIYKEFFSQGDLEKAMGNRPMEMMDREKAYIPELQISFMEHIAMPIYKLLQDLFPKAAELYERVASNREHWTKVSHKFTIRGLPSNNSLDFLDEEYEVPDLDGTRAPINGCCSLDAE
The nature of data set [4]: The total clearance time in plasma in rat was determined. The format is ADME, organism-based.
The target of data set [5] is Phosphodiesterase 1 (Bos taurus, UniProt Q01061+P14100). In words: Inhibition of bovine aorta PDE1 (Phosphodiesterase 1). The format is protein assay.
Data set [6] has as its target Phosphodiesterase 6. The data set can be described thus: Inhibition of bovine retina PDE6 (Phosphodiesterase 6). The format is protein assay, Bos taurus.
The nature of data set [7]: Half life in rat. The format is ADME, organism-based. The conditions noted are these: in vivo.
The nature of data set [8]: Oral bioavailability in rat was determined. The format is ADME, organism-based. The note with it: in vivo.
The target in data set [9] is cGMP-specific 3',5'-cyclic phosphodiesterase (Bos taurus, UniProt Q28156). In words: In vitro inhibitory activity against bovine phosphodiesterase 5.
Data set [10] is filed under the species Rattus norvegicus. The data set can be described thus: Increased intracellular cGMP concentration in rat aortic smooth cells (RSMC) using atrial natriuretic factor. The conditions noted are these: Aorta. The format is functional, cell-based. Summed up:
as §1

The target of data set [11] is cGMP-specific 3',5'-cyclic phosphodiesterase (Bos taurus) (UniProt Q28156). The data set can be described thus: Inhibition of bovine PDE5 (Phosphodiesterase 5). The note with it: concentration not given here.

Molecules are shown by their SMILES.

Sequence of Phosphodiesterase 3B (E1BN64 whole entry): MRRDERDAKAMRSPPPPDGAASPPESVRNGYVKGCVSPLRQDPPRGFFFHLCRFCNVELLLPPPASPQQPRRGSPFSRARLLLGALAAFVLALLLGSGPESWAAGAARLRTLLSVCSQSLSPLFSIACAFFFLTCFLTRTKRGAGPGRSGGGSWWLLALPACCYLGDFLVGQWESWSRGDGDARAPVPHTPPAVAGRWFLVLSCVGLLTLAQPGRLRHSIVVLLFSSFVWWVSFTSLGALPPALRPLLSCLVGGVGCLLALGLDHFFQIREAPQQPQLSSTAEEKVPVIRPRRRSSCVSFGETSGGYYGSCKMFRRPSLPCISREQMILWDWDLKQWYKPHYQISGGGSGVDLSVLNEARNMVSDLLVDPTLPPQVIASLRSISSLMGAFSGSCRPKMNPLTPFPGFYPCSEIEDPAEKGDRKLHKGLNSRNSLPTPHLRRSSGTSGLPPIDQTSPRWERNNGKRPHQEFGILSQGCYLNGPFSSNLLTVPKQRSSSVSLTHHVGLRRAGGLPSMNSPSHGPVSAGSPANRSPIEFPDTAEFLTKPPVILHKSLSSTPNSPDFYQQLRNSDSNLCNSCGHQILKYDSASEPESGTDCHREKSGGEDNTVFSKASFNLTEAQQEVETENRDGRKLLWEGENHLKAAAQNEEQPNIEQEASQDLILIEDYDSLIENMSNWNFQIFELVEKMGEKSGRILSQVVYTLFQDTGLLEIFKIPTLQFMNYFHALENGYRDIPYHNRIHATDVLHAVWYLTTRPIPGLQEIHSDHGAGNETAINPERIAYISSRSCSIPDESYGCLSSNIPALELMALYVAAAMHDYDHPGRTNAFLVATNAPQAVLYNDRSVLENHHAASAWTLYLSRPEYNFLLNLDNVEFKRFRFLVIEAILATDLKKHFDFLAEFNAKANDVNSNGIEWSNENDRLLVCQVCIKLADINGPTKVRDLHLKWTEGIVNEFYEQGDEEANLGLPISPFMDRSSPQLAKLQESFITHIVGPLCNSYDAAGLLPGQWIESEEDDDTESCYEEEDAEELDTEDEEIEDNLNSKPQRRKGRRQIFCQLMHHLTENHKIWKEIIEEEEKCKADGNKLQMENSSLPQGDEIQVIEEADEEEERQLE

Broadly, the IC50 is the point on the concentration scale where inhibition reaches its midpoint. In the case of `CCCc1nn(C)c2c(=O)[nH]c(-c3cc(S(=O)(=O)N4CCN(C)CC4)ccc3OCC)nc12`, in [1], the IC50 is 9200 nM.

The term EC50 denotes the concentration at which the effect is half-maximal. Consider `CCN1CC(=O)N2[C@H](c3ccc(OC)cc3)c3[nH]c4ccccc4c3C[C@@H]2C1=O`, for which a half-maximal response in data set [2] (Rattus norvegicus) (EC50) required 500 nM.

Broadly, the clearance is a measure of how efficiently the substance is removed, as volume per time. Usually half-life stands for the time in which the quantity being followed falls by half. A lower half-life goes with rapid decline. What is called bioavailability is the share of a dose that reaches the circulation, judged against a reference dose that is usually intravenous. High values mean much systemic uptake, low ones little systemic uptake. Turning to `CN1CC(=O)N2[C@H](c3ccc4c(c3)OCO4)c3[nH]c4ccccc4c3C[C@@H]2C1=O` (stereo in doubt; 12a), the IC50 is more than 10000 nM in data set [1], more than 10000 nM in data set [3], more than 10000 nM in [5] and 5100 nM in data set [6]. In data set [4], this compound showed a clearance of 5.1 mL/min/kg. In addition, a half-maximal effect in data set [2] (EC50) was put at 150 nM. In [7], this compound gave a half-life of 2.4 h. The compound further yielded a bioavailability in data set [8] of 63%.

`COc1ccc(C2c3[nH]c4ccccc4c3C[C@@H]3C(=O)N(C)C(=O)N23)cc1` (some centres not stated) had an EC50 in data set [2] (Rattus norvegicus) of 1000 nM. Moreover, in data set [9], the IC50 turned out to be 10 nM.

In turn, `COc1ccc([C@@H]2c3[nH]c4ccccc4c3C[C@@H]3C(=O)N(C)CC(=O)N23)cc1` yielded an EC50 in data set [2] (Rattus norvegicus) of 200 nM. The IC50 in [9] turned out to be 41 nM.

For the compound `CCCCN1CC(=O)N2[C@H](c3ccc4c(c3)OCO4)c3[nH]c4ccccc4c3C[C@@H]2C1=O` (stereo in doubt), a half-maximal effect in data set [2] (EC50) was put at 600 nM. This compound also displayed an IC50 in [9] of 5 nM.

The compound `CCCCN1C(=O)[C@H]2Cc3c([nH]c4ccccc34)C(c3ccc(OC)cc3)N2C1=O` (some centres not stated) came in with an EC50 in [10] of 700 nM.

In data set [2] (Rattus norvegicus), `Cc1ccc([C@@H]2c3[nH]c4ccccc4c3C[C@@H]3C(=O)N(CC4CC4)CC(=O)N23)cc1` came in with an EC50 of 600 nM. Besides, in data set [9], the IC50 was 23 nM.

Take `O=C1[C@H]2Cc3c([nH]c4ccccc34)C(c3ccc4c(c3)OCO4)N2C(=O)N1Cc1ccccc1` (some centres not stated): in data set [2] (Rattus norvegicus), the EC50 worked out at 3000 nM. In addition, the IC50 in data set [9] was 6 nM.

`CCCCN1C(=O)C2Cc3c([nH]c4ccccc34)C(c3ccc(OC)cc3)N2C1=O` (configuration not stated) returned an EC50 in data set [2] (Rattus norvegicus) of 1000 nM.

In [2] (Rattus norvegicus), `O=C1[C@H]2Cc3c([nH]c4ccccc34)[C@@H](c3ccc4c(c3)OCO4)N2C(=O)CN1C1CCCCC1` had an EC50 of 300 nM. The compound further returned an IC50 in data set [9] of 5 nM.

Consider `O=C1[C@H]2Cc3c([nH]c4ccccc34)[C@@H](c3ccc4c(c3)OCO4)N2C(=O)CN1Cc1ccccc1`, for which, in data set [2] (Rattus norvegicus), the EC50 stood at 800 nM. The compound further had an IC50 in [9] of 3 nM.

`COc1ccc([C@@H]2c3[nH]c4ccccc4c3C[C@@H]3C(=O)N(CC4CC4)CC(=O)N23)cc1` returned an EC50 in [2] (Rattus norvegicus) of 500 nM. Besides, the midpoint of inhibition in data set [9], the IC50, lay at 6 nM.

As to `CN1CC(=O)N2[C@H](c3ccc4c(c3)OCO4)c3[nH]c4ccccc4c3C[C@@H]2C1=O` (stereo in doubt), in [2], the EC50 was 500 nM.

Take `CCCCN1CC(=O)N2[C@H](c3ccc(OC)cc3)c3[nH]c4ccccc4c3C[C@@H]2C1=O`: a half-maximal effect in data set [2] (Rattus norvegicus) (EC50) was put at 1500 nM. For the same compound, half-maximal inhibition in data set [9] (IC50) was put at 5 nM.

`CCCCN1CC(=O)N2C(c3ccc(Cl)cc3)c3[nH]c4ccccc4c3C[C@@H]2C1=O` (some centres not stated) came in with an EC50 in data set [2] (Rattus norvegicus) of more than 10000 nM. This compound yielded an IC50 in data set [9] of 15 nM.

In [2], `CC(C)N1CC(=O)N2[C@H](c3ccc4c(c3)OCO4)c3[nH]c4ccccc4c3C[C@@H]2C1=O` (stereo in doubt; 14) displayed an EC50 of 150 nM. Besides, in data set [9], the IC50 was determined as 8 nM.

In data set [2] (Rattus norvegicus), `CCCCN1CC(=O)N2C(c3ccc(C)cc3)c3[nH]c4ccccc4c3C[C@@H]2C1=O` (some centres not stated) yielded an EC50 of 350 nM. The compound further gave an IC50 in data set [9] of 26 nM.

On to `COc1ccc([C@H]2c3[nH]c4ccccc4c3C[C@@H]3C(=O)N(Cc4ccccc4)CN23)cc1`, for which the EC50 in data set [2] (Rattus norvegicus) was more than 10000 nM. Besides, the IC50 in data set [9] worked out at 60 nM.

Compound `CCCCN1CC(=O)N2C(c3ccccc3)c3[nH]c4ccccc4c3C[C@@H]2C1=O` (some centres not stated) yielded an EC50 in data set [2] (Rattus norvegicus) of more than 10000 nM. This compound had an IC50 in [9] of 91 nM.

With `CCCCN1CC(=O)N2C(c3ccc4c(c3)OCO4)c3[nH]c4ccccc4c3C[C@@H]2C1=O` (single isomer, unassigned), the EC50 in data set [2] (Rattus norvegicus) stood at 3500 nM. Besides, the IC50 in data set [9] was 138 nM.

Regarding `O=C1NCC(=O)N2[C@H](c3ccc4c(c3)OCO4)c3[nH]c4ccccc4c3C[C@H]12` (stereo in doubt) [NORTADALAFIL], the EC50 in data set [2] came to 600 nM. This compound returned an IC50 in data set [9] of 12 nM.

In turn, `COc1ccc(C2c3[nH]c4ccccc4c3C[C@@H]3C(=O)N(Cc4ccccc4)C(=O)N23)cc1` (some centres not stated) yielded an EC50 in data set [2] (Rattus norvegicus) of more than 10000 nM. This compound also gave an IC50 in data set [9] of 18 nM.

The compound `CCCCN1C[C@H]2Cc3c([nH]c4ccccc34)[C@@H](c3ccc(OC)cc3)N2C1` came in with an IC50 in data set [9] of more than 10000 nM.

In turn, `O=C1NCC(=O)N2[C@H](c3ccc4c(c3)OCO4)c3[nH]c4ccccc4c3C[C@H]12` (stereo in doubt; 16) [NORTADALAFIL] came in with an EC50 in data set [2] (Rattus norvegicus) of 300 nM. This compound registered an IC50 in [9] of 11 nM.

As for `CCCCN1CC(=O)N2C(c3ccc(C#N)cc3)c3[nH]c4ccccc4c3C[C@@H]2C1=O` (some centres not stated), the IC50 in data set [9] was 758 nM.

One may read the inhibition as the change of the read-out against control, counted positive when it falls. A lower inhibition goes with a weak effect. As to `CCCCN1CC(=O)N2C(c3ccc(OC)c(OC)c3)c3[nH]c4ccccc4c3C[C@@H]2C1=O` (some centres not stated), the inhibition in data set [11] was 62%.

As to `CN1C[C@H]2Cc3c([nH]c4ccccc34)[C@@H](c3ccc4c(c3)OCO4)N2C1=O`, the EC50 in data set [2] (Rattus norvegicus) was more than 10000 nM. This compound had an IC50 in [9] of 60 nM.

`CCCCN1CC(=O)N2C(c3ccc(OC)cc3)c3[nH]c4ccccc4c3C[C@@H]2C1=O` (some centres not stated) yielded an EC50 in data set [2] (Rattus norvegicus) of more than 10000 nM. In [9], this compound registered an IC50 of 70 nM.

`CCCCN1CC(=O)N2[C@H](c3ccc4c(c3)OCO4)c3[nH]c4ccccc4c3C[C@@H]2C1=O` (stereo in doubt; 13) had an EC50 in data set [2] (Rattus norvegicus) of 1000 nM. The compound further displayed an IC50 in data set [9] of 3 nM.

The compound `CC(C)N1CC(=O)N2[C@H](c3ccc4c(c3)OCO4)c3[nH]c4ccccc4c3C[C@@H]2C1=O` (stereo in doubt) came in with an EC50 in data set [2] of 500 nM. The same compound returned an IC50 in data set [9] of 6 nM.

For the compound `COc1ccc([C@@H]2c3[nH]c4ccccc4c3C[C@@H]3C(=O)N(C4CCCC4)CC(=O)N23)cc1`, the EC50 in [2] (Rattus norvegicus) was determined as 200 nM. Further, the IC50 in data set [9] was 17 nM.
